Consider 10 compounds from PubChem BioAssay AID540295 (The Scripps Research Institute Molecular Screening Center, 2011).

The campaign covered roughly 360,000 compounds. About 1,700 (0.47%) were called active. Many of the other results were omitted from the sample, so actives are more common in it than they were. Unmarked numbers belong to inactive results.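 Rule for the calls: active = inhibition above its plate's cutoff, the mean of tested wells on that plate plus 3 SD (cut at about 29% in these data); inactive = the rest.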

Sequence of Melanocortin receptor 4 (Homo sapiens) (P32245 whole entry, looked up): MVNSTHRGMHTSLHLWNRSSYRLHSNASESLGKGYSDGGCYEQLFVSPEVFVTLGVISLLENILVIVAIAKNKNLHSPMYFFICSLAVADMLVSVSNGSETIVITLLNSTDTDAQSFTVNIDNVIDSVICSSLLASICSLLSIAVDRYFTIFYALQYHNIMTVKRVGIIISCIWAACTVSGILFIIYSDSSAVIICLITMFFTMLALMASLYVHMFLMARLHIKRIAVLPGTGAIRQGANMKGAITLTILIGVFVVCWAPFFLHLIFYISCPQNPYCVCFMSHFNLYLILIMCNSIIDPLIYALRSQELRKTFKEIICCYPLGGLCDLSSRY

The assay addresses Melanocortin receptor 4 (Homo sapiens) (UniProt P32245). In words: blockers of MC4R Gs-cAMP response – cell-based, TR-FRET, antagonist arm of biased-ligand search, primary screen (AID 540295).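 Note: 0% = Melanotan II alone and 100% = Melanotan II plus saturating MCL0020.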 The note with it: MC4R-expressing cells, MTII-stimulated cAMP, LANCE TR-FRET; at 6.5 µM; hits give high values. Put shortly: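 System – human MC4R-expressing U2OS cells · Also added – Melanotan II · Dosing – one concentration, 6.5 µM nominal · Timing – 30-min compound, 1-h challenge, 1-h detection, room temperature · Measured by – Eu-cAMP/anti-cAMP TR-FRET, emission 671 nm · Replicates – singlicate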
What is called inhibition is the relative decrease from the control value, in per cent. Consider `Cc1cccc(N2C(=O)NC(=O)/C(=C\c3cnn(-c4ccccc4)c3)C2=O)c1`, for which the inhibition is 35.2% (active).

`CC(C)c1c(CN(C)C(C)Cc2ccccc2)n(C)n(-c2ccccc2)c1=O` (stereo not given): the inhibition is 10.7%.

Turning to `CCN1CCN(c2ccc([N+](=O)[O-])cc2C#N)CC1`, the inhibition is -10.7%.

On to `O=C(NC(=S)N1C[C@H]2C[C@H](C1)c1cccc(=O)n1C2)c1ccc(F)cc1`, for which the inhibition was 7.13%.

In the case of `O=C(N/N=C/c1c(O)n(C2CC2)c(=S)[nH]c1=O)c1ccccc1Cl`, the inhibition was 20.1%.

`COc1cccc(N2C(=O)NC(=O)/C(=C\c3ccc([N+](=O)[O-])s3)C2=O)c1`: the inhibition is 28.6% (active).

`CC(=O)c1c(O)n(C2CCCCCC2)c(=O)[nH]c1=O`: the inhibition was 2.26%.

For `Cc1c(C(=O)O)cccc1-n1c(C)cc(/C=C2\C(=O)NC(=O)N(c3ccc4c(c3)OCO4)C2=O)c1C`, the inhibition is 5.16%.

For the compound `COc1cc(OC)cc(C2(C#N)CCN(C)CC2)c1`, the inhibition is 17%.

Consider `c1ccc(CCNC2CCCCCC2)cc1`, for which the inhibition was 17.4%.
